Hits are enriched below; roughly 2.6% of the tested compounds scored in any of these assays.
Vif imaging = HIV Vif inhibition; 340,000 compounds, 0.35% hits; AID 602346; HEK293T cells, Vif self-association by quenched fluorescence, imaging, 24 h; inhibition, % at 7.49 µM; in the data active means inhibition above about 50%, passing the limit was not always enough; inconclusive means no clear call, values can overlap the other calls; inactive means below about 31%
Env fusion inh = inhibitors of HIV Env-mediated cell fusion; 360,000 compounds, 1.1% hits; HeLa-JRFL Env/CEM21 cell fusion, luciferase; inhibition, % at 12.3 µM;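 active means mean replicate inhibition score of at least 50 and every replicate individually at or above 50; inconclusive means only one of the two criteria met; inactive means mean below 50 and not all replicates reaching 50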;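 further: 0% = plate neutral controls and 100% = maraviroc near 300 nM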
miR122 inh = inhibitors of miR-122 in Huh7 cells; Huh7 miR-122 Renilla luciferase sensor, 48 h; neutral wells = 0, positive control = 100; activation (reporter increase), % at 12.5 µM; 340,000 compounds, 0.3% hits;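 active means mean replicate activation score at least 90 and every replicate individually at or above 90; inconclusive means only one of the two criteria met; inactive means neither criterion met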;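 further: higher luciferase means less miR-122 activity so hits act as miR-122 inhibitors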
FN deposit inh = fibronectin deposition inhibition; AH1F fibroblasts, Alexa488-fibronectin deposition fluorescence, overnight; inhibition, % at 12.6 µM; 350,000 compounds, 0.086% hits; AID 743247;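 active means mean inhibition across replicates of 30% or more, regardless of how many single replicates reach that level; inconclusive means mean under 30% yet at least half of replicates reach 30%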;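 further: positive control wells lacked labelled fibronectin entirely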
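test system = AH1F fibroblasts assembling fluorescent fibronectin matrix | quantity = 10000 AH1F cells per well | buffer or medium = DMEM plus 2% serum, read in PBS | doses = single dose, pinned | incubation = 1 h cell attachment, overnight exposure to compound and label | detection = fluorescence at 485 nm excitation, 525 nm emission | read-out basis = inhibition from reduced deposited-fibronectin fluorescence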
S100A4 MyoIIA = S100A4-myosin IIA interaction inhibition; S100A4/TAMRA-MyoIIA peptide fluorescence polarization; inhibition, % at 10.7 µM; 360,000 compounds, 0.14% hits; AID 652163;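 active means mean inhibition of at least 70% across replicates, with every replicate also reaching that level; inconclusive means mean inhibition reaches 70% but some replicates fall short; inactive means mean inhibition below 70%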
Target sequence (P26447 whole entry, looked up): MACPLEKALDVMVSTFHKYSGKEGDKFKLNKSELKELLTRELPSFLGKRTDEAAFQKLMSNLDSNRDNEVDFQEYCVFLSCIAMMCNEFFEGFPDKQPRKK
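incubation = readout 5 min after mixing, signal stable up to 60 min | system = S100A4 monomer protein | buffer or medium = HEPES pH 7.2 with CaCl2, KCl, NaCl, DTT, Triton | benchmarks = neutral control DMSO, positive control TFP | also added = fluorescent myosin IIA peptide, 5 nM | compound dosing = one concentration per compound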
Ecoli rRNA inh = selective bacterial rRNA inhibition in E. coli; E. coli WT GFP vs humanized-ribosome RFP mutants, fluorescence, 24 h; hits give low values; DMSO median 0, no signal -100; GFP signal change (wild-type ribosome), % (concentration not given with the values); 350,000 compounds, 1.6% hits;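 active means significant combined selectivity score with lowered wild-type GFP, culture density cut under 30%, mutant RFP and density less affected; inactive means any of these conditions unmet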
An asterisk follows results filed as active; ? = inconclusive; . = not tested or not shown; [ ] = another dose, or the depositor's remark.

SMILES	Vif imaging	Env fusion inh	miR122 inh	FN deposit inh	S100A4 MyoIIA	Ecoli rRNA inh
C[C@@H]1CCCCO[C@H](CN(C)S(C)(=O)=O)[C@H](C)CN([C@@H](C)CO)C(=O)c2cc(NS(C)(=O)=O)ccc2O1	.	1[16.7 µM]	2[16.7 µM]	.	.	-1
Cc1scc(C(=O)NNC(=S)NC(C)c2ccccc2)c1C (stereo not given)	-8	6	.	7	-3	-20*
CS(=O)(=O)N1CCCC(C(=O)Nc2cccc(F)c2)C1 (stereo not given)	-3	7	-1	-5	0	7
C/C(=N/NC(=O)c1ccncc1)c1ccc(NC(=O)c2ccc(Cl)cc2Cl)cc1	1	-25	-6	.	6	-16
CCS(=O)(=O)Nc1ccc2c(c1)C(=O)N(C)C[C@@H](OC)[C@@H](C)CN(C(=O)C1CC1)[C@H](C)CO2	.	.	.	-7	-104	1
Cc1ccc(S(=O)(=O)N2CCN(S(=O)(=O)c3ccccc3)C2c2ccc(N(C)C)cc2)cc1 (stereo not given)	4	53*	6	5	.	.
CCOC(=O)Nc1nc(-c2ccccc2)c(C(=O)c2ccc(Cl)cc2)s1	.	.	110*	.	.	.
COC(=O)[C@@]1(Cc2ccc(F)cc2)[C@H]2c3cc(C(=O)N(C)C)n(CCc4ccccn4)c3C[C@H]2CN1C(=O)c1ccccc1	.	-13	.	9	-3	5
C[C@@H]1CN([C@H](C)CO)C(=O)Cc2cc(NS(=O)(=O)c3ccccc3)ccc2O[C@@H]1CN(C)C(=O)Nc1ccccc1	.	1[16.7 µM]	1[16.7 µM]	.	0	3
O=C(CCl)Nc1cn(-c2ccccc2)nc1-c1ccccc1	0	-2	.	-4	-7	-27*
C[C@@H]1CCCCO[C@H](CN(C)S(=O)(=O)c2ccc(F)cc2)[C@H](C)CN([C@@H](C)CO)C(=O)c2cc(NC(=O)Nc3cccc4ccccc34)ccc2O1	.	-48[16.7 µM]	4[16.7 µM]	4	-36	1
CN1C(=O)/C(=C/c2ccccc2OCc2cccc(F)c2)N(C)C1=S	-7	?	9	-16	.	.
Cc1ccccc1C(=O)c1c[nH]c(C(=O)N2CCN(c3ccccc3F)CC2)c1	-6	34	0	-6	-4	4
Cc1ncc(CN2CCCC(C(=O)Nc3ccc(-c4cccc(F)c4)cc3)C2)s1 (stereo not given)	1	20	-1	4	-7	-31*
O=C1C(=O)c2c(C(=O)c3ccccc3)coc2-c2ccccc21	.	.	-2	.	2	-44*
C[C@H]1CN([C@@H](C)CO)C(=O)c2cc(NC(=O)CCCCCC(=O)Nc3ccccc3N)ccc2O[C@@H]1CN(C)S(C)(=O)=O	.	.	.	.	-3	0
O=C(CNC(=S)N(Cc1ccccc1)Cc1ccccc1F)NCc1ccccc1	-15	9	.	-5	2	-29
O=C(Cc1ccc(F)cc1)Nc1cccc(S(=O)(=O)N2CCCC2)c1	-8	63*	.	-7	1	-3
COc1cccc(CN(C)C[C@H]2OCc3cn(nn3)CCCC(=O)N([C@@H](C)CO)C[C@@H]2C)c1	.	-6[16.7 µM]	5[16.7 µM]	-3	-2	1
Cc1ccccc1S(=O)(=O)N1CC[C@@H]2[C@@H](CO)N(C)c3ccc(-c4ccccc4)cc3[C@@H]21	.	.	102*[16.7 µM]	-14	-5	1
Cc1ccc(C(=O)N2CCc3ccccc3C2)cc1S(=O)(=O)N1CCOCC1	.	.	3	-1	4	6
CO[C@H]1CN(C)C(=O)c2cc(NC(=O)CC(F)(F)F)ccc2OC[C@@H](C)NC[C@@H]1C	.	.	.	-7	-3	1
CCN1C(=O)[C@H]2[C@@H](c3ccc(C)cc3)N3C(=O)N(c4cccc(Br)c4)C(=O)[C@@]3(CC(C)C)[C@H]2C1=O	-3	104*	6	5	-2	7
O=C(Nc1ccc(Cl)cc1)N1C[C@H]2[C@@H](c3ccccc31)[C@H](CO)N2C(=O)c1ccccn1	.	.	12[16.7 µM]	.	-14	-19*
CO[C@@H]1CN(C)C(=O)c2ccc(NC(=O)c3cnccn3)cc2OC[C@H](C)N(CC2CC2)C[C@@H]1C	.	.	.	.	-17	2
SMILES	Vif imaging	Env fusion inh	miR122 inh	FN deposit inh	S100A4 MyoIIA	Ecoli rRNA inh
O=C1NC[C@H](CCCCN2C[C@H](Cc3ccccc3)N(CC3CCCCC3)C(=O)C2=O)N(CCc2ccc(O)cc2)C1=O	.	1	.	-24	-6	-21*
Cc1nc(SCC(=O)Nc2ccc(S(=O)(=O)N3CCOCC3)cc2)c2c(C)c(C)sc2n1	11	64*	.	-1	-9	7
N#C[C@H]1[C@H](c2ccc(-c3cncnc3)cc2)[C@H](CO)N1C(=O)CN1CCOCC1	.	.	.	-3	.	13
CCC(=O)N(CCC1(C(C)C)CCOC(C)(C)C1)Cc1ccco1 (stereo not given)	109*	-90	3	0	.	.
O=C(c1ccc(F)cc1)N1C[C@H]2[C@@H](c3ccccc31)[C@@H](CO)N2C(=O)c1ccc(F)cc1	.	.	364*[16.7 µM]	.	62	3
CC(=O)C[C@H]1c2cc(C(F)(F)F)ccc2S(=O)(=O)N1c1ccccc1	-2	-1	99*	16	3	3
COc1ccc(NC(=O)CN(c2ccccc2)S(=O)(=O)c2ccccc2)c(OC)c1	0	7	4	-1	4	-24*
CC1C(=O)N(Cc2ccc([N+](=O)[O-])cc2)c2ccccc2N1C(=O)c1c(F)cccc1F (stereo not given)	-3	78*	4	-1	1	-6
CC(OC(=O)c1ccc(NC(=O)CC#N)cc1)C(=O)NCCC1=CCCCC1 (stereo not given)	15	76*	1	1	-12	11
CC1(C(=O)NS(=O)(=O)c2cccc(C#N)c2)CCN1C(=O)C1(c2ccc(Cl)cc2)CCC1 (stereo not given)	9	-1	-2	-4	6	-15*
C[C@@]12C(=O)N(Cc3ccc(F)cc3)CC(=O)N1[C@H]1c3cc(Cl)ccc3OC[C@@H]1[C@@H]2c1ccccc1	1	77*	-9	5	-6	7
O=C(Nc1ccccc1F)N1C[C@@H]2[C@H](c3ccccc31)[C@@H](CO)N2C(=O)C1CCCC1	.	.	130*[16.7 µM]	10	129*	3
COc1ccc(N2CCN(C(=O)CSc3nnc(-c4cc5ccccc5cc4O)n3C)CC2)cc1	-5	77*	-3	16	.	.
Cc1cc(OCC(=O)O/N=C(\N)Cc2cccs2)ccc1Br	-2	.	-2	.	0	-24*
COc1cc(-c2cc(-c3ccccc3)nc(SCC(=O)O)c2C#N)cc(OC)c1OC	-13	-31	2	7	-2	-29*
Nc1ccn(C2OC(CO)C(O)C2O)c(=O)n1 (stereo not given)	21	.	-9	.	0	.

High-throughput results: PubChem, Broad Institute
